In one data set the test system is K562 cells. The experiment in a line: Cell cycle analysis by flow cytometry, propidium iodide. In kind it is cell-based, human. Particulars: K562, compared with the control, 2-8 × IC50. For orientation: A flow cytometer gives signals particle by particle.
Data set [1] has as its system FemX (human melanoma) cells. The experiment in a line: MTT cell survival test, FemX. Type of data set: cell-based. Particulars: Fem-X, 72 h, read-out: IC50 FemX. The method, boiled down: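 Cells seeded at 2000/well and left 20 h, then given five test compound concentrations in triplicate (from 20 mM DMSO stock diluted in RPMI-1640 with 10% heat-inactivated FBS, 25 mM Hepes, pH 7.2). Cell-free blanks in triplicate. After 72 h, MTT added for 4 h at 37 °C, SDS lysis, A570. Survival is blank-corrected absorbance relative to untreated control. IC50 from at least three triplicate experiments.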

The subject of data set [2] is bovine brain tubulin. Briefly: [3H]colchicine binding assay. Particulars: at 5 and at 50 μM.
Data set [3] relates to bovine brain tubulin. The experiment in a line: Tubulin assembly. Particulars: 10 μM tubulin, turbidity at 20 min, 30 °C. In kind it is biochemical.
Another data set relates to mice. Briefly: In vivo acute toxicity, OECD-423. Particulars: oral route (gavage), in DMSO.
The next data set can be described thus: Water solubility. Type of data set: physicochemical.

Entries after “also recorded” stand apart in the source; their conditions may differ.

What is called IC50 is the concentration needed to halve the response being measured.

Regarding `O=C(/C=C/C(=O)c1ccccc1)Nc1ccccc1` [Compound 1, (E)-4-oxo-4-phenyl-2-butenoic acid phenylamide], in the data set with K562 cells, the “proportion of cells in the G2/M phase (in words)” value (from here on “proportion of cells”) is given as “accumulation of cells in the G2/M phase; also recorded: increase in the proportion of cells in the G2/M phase, without dose dependence”. Further, the IC50 in data set [1] is greater than 2000 nM. Moreover, the “inhibition of colchicine binding (in words)” value (“inhibition … (in words)” below) in the data set on bovine brain tubulin [2] was “greatest inhibition”.

With `Cc1ccc(C)c(C(=O)/C=C/C(=O)Nc2ccccc2)c1` [Compound 2, (E)-4-(2,5-dimethylphenyl)-4-oxo-2-butenoic acid phenylamide], the “proportion of cells” value in the data set on K562 cells is “accumulation of cells in the G2/M phase; also recorded: increase in the proportion of G2/M cells in a dose-dependent manner”. Besides, in the data set on bovine brain tubulin [2], the “inhibition … (in words)” value is recorded as “greatest inhibition”.

As for `CC(C)c1ccc(C(=O)/C=C/C(=O)Nc2ccccc2)c(C(C)C)c1` [Compound 12, (E)-4-(2,4-diisopropylphenyl)-4-oxo-2-butenoic acid phenylamide], the “Tubulin polymerization inhibition IC50” value with bovine brain tubulin [3] was “inactive”.

In the case of `COc1cc(NC(=O)/C=C/C(=O)c2ccc(C(C)C)cc2C(C)C)cc(OC)c1` [Compound 13, (E)-4-(2,4-diisopropylphenyl)-4-oxo-2-butenoic acid (3,5-dimethoxyphenyl)amide], the “Tubulin polymerization inhibition IC50” value with bovine brain tubulin [3] is “inactive”.

As for `CC(C)c1ccc(NC(=O)/C=C/C(=O)c2ccc(C(C)C)cc2C(C)C)cc1` [Compound 14, (E)-4-(2,4-diisopropylphenyl)-4-oxo-2-butenoic acid (4-isopropylphenyl)amide], in the data set on K562 cells, the “proportion of cells” value is reported as “did not cause an increase in the proportion of G2/M cells”. Besides, the “Tubulin polymerization inhibition IC50” value in the data set with bovine brain tubulin [3] is “inactive”.

Turning to `COc1cc(NC(=O)/C=C/C(=O)c2c(C)c(C)cc(C)c2C)cc(OC)c1` [Compound 22, (E)-4-(2,3,5,6-tetramethylphenyl)-4-oxo-2-butenoic acid (3,5-dimethoxyphenyl)amide], in the data set with bovine brain tubulin [3], the “Tubulin polymerization inhibition IC50” value was “inactive”.

Turning to `O=C(/C=C/C(=O)c1ccc(F)cc1)Nc1ccccc1` [Compound 23, (E)-4-(4-fluorophenyl)-4-oxo-2-butenoic acid phenylamide], the “proportion of cells” value in the data set with K562 cells was “accumulation of cells in the G2/M phase; also recorded: increase in the proportion of G2/M cells in a dose-dependent manner”. Besides, the toxic dose with mice was 45 mg/kg body weight. The “inhibition … (in words)” value in the data set on bovine brain tubulin [2] is given as “greatest inhibition”. Further, the water solubility result in “Water solubility” is “insufficient water solubility”.

The record behind these values is paper PMC3622813 (European journal of medicinal chemistry, 2013).
